# Compound activity from PubChem.
# The list is not random: actives were taken first. Their share in the collection is about 2%.
# HIV Rev-RRE inh: disrupts HIV-1 Rev binding to RRE RNA; P05866; Rev peptide-RRE RNA binding, FRET; inhibition, % at 8 µM; 0.79% of 97,000 active;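 active means inhibition above the screen-wide mean plus 3 SD, cut at about 35% in these data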;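 further: 0% = median DMSO wells and 100% = median Neomycin B control wells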
#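 Test system: labelled RRE RNA duplex and labelled Rev peptide. Times: 5 min compound–RNA preincubation, then 15 min with peptide, 25 °C. Doses: single-dose 8 µM. Measured by: FRET, excitation 480 nm, emission 540 nm donor and 671 nm acceptor. Measure: % inhibition of FRET ratio versus controls.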
# PTPN22 act: activators of human LYP (PTPN22) phosphatase | recombinant LYP, DiFMUP fluorescence; 0 = plate median, 100 = signal doubled | activation, % at 2 µM | 0.11% of 96,000 active | Q9Y2R2;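 active means activation at 2 µM above a set limit, the mean plus 5 SD, cut at about 37% in these data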
# PLK1 inh: PLK1 (human) kinase inhibition; P53350; recombinant PLK1 kinase, TR-FRET peptide phosphorylation; inhibition, % at 10 µM; 0.53% of 97,000 active; AID 619;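 active means inhibition of 50% or more in the single-concentration screen; inactive means inhibition below 50%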;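 further: 0% = DMSO max control and 100% = H-89 dihydrochloride min control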
# PLK1 PBD inh: Plk1 (human) PBD binding inhibition | 0.13% of 97,000 active | Plk1 PBD phosphopeptide binding, fluorescence polarization | AID 693 | inhibition, %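 (tested at about 20 µM)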; in the data active means inhibition above about 34%, passing the limit was not always enough
# PTPN22 inh 2: LYP (human) phosphatase inhibition; recombinant LYP catalytic domain, DiFMUP fluorescence; inhibition, % at 2 µM; 0.21% of 96,000 active;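 active means inhibition at 2 µM at or above a set limit, the screen mean plus 3 SD, cut at about 24% in these data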;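 further: 0% = DMSO with enzyme and 100% = enzyme fully blocked by orthovanadate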
# EphB4 ephrin blk: antagonists of human EphB4-ephrin-B2 interaction; P54760; EphB4 LBD / TNYL-RAW-Alexa532 peptide, fluorescence polarization; inhibition, % at 7 µM; 0.15% of 97,000 active;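 active means inhibition above the screen-wide mean inhibition plus 3 SD, cut at about 15% in these data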;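 further: 0% = DMSO wells and 100% = excess unlabeled TNYL-RAW peptide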
# The depositor's hits bear a star; . = no result given; [ ] = remark or other dose.
SMILES,HIV Rev-RRE inh,PTPN22 act,PLK1 inh,PLK1 PBD inh,PTPN22 inh 2,EphB4 ephrin blk
Nn1c(Nc2ccccc2)nc2ccccc21,5,10,-10,18,-10,-5
Cc1ccc(NC(=O)NCCN2C(=O)C3C4C=CC(C4)C3C2=O)cc1 (stereo not given),3,.,62*,37,.,-5
COC(=O)C1=C(CSc2nc3c(cc2C#N)CN(C)CC3)OC(N)=C(C#N)C1c1ccccc1F (stereo not given),54*,-9,0,-26,10,-4
CCN(CC)c1ccc(C=C2C(=O)OC(C)(C(C)(C)C)OC2=O)cc1 (stereo not given),.,.,-9,.,.,.
COc1ccccc1C(=O)Nc1ccccc1C(=O)N1CCCC1,4,0,-14,4,2,1
CN(C1CCCCC1)S(=O)(=O)c1ccc2c(c1)c(=O)c(C(=O)NCCCN1CCCC1)cn2C,10,.,59*,-21,.,-1
O=C(O)CCC(=O)N1CCN(c2nc(-c3ccccc3Cl)c3cc(Br)ccc3n2)CC1,0,-1,-15,2,6,16*
CCn1cc(C(=O)N2CCCCC2)c(=O)c2cc(S(=O)(=O)N3CCC(C)CC3)ccc21,5,-6,50*,-5,4,3
CC(=O)OCCCCON1C(=O)c2ccccc2C1=O,-1,-2,-18,10,1,-1
C=CCn1c(C#N)c(N)sc1=N,9,-2,8,-11,1,15*
CN(C)c1ccc(C=C2C(=O)OC(C)(C(C)(C)C)OC2=O)cc1 (stereo not given),63*,6,-16,-13,-8,-4
CCCSc1nc2sc3c(c2c(=O)[nH]1)CCN(Cc1ccccc1)C3,92*[fluorescence artefact?],-5,-23,-76,2,2
N#C/C(=C\c1ccc(N2CCOCC2)o1)c1ccccc1,78*,3,-16,-33,0,-7
c1ccc(-c2nc3ccccc3nc2N2CCOCC2)cc1,2,5,-4,-10,-7,-7
Cc1nc(NC(=O)CC(C)C)sc1-c1csc(Nc2ccc(Cl)cc2)n1,1,-49,-17,11,51*,1
Cc1noc(C)c1C(=O)NCCc1ccc(Cl)cc1,95*[fluorescence artefact?],1,-9,20,-3,-6
C/C(=N\NC(=O)c1ccc(Cl)cc1)c1ccc(Br)s1,2,10,-7,67*,-6,-4
N#Cc1nc(-c2ccc(OCc3ccc(Cl)cc3)cc2)oc1NCCCn1ccnc1,7,-27,-39,6,26*,-5
Nc1c(C(=O)Nc2ccc(Br)cc2)sc2nc(-c3ccco3)ccc12,46*,10,-12,11,-6,-6
CC(C)(C)C1CCC2(CC1)SCC(=O)N2c1ccccc1 (stereo not given),7,-11,-5,-2,9,16*
CCc1nc2n[nH]c(N)c2c2c1CCCC2,7,-9,47,-8,10,1
O=C(CCCCCn1c(=O)[nH]c2ccsc2c1=O)NCc1ccc(F)cc1,6,3,-11,11,-1,1
CCSc1nc2c(c(=O)[nH]c(=O)n2C)n1CC(O)COc1ccccc1C (stereo not given),10,-6,19,-4,2,1
CCCN1C(=O)/C(=C/c2ccc(C)s2)SC1=Nc1ccc(OC)cc1,9,-10,-5,13,14,-2
Cc1cc(C)n(-c2nc(NCCC(C)C)c3c4c(sc3n2)COC(C)(C)C4)n1,2,-15,-16,16,16,4
SMILES,HIV Rev-RRE inh,PTPN22 act,PLK1 inh,PLK1 PBD inh,PTPN22 inh 2,EphB4 ephrin blk
O=C1c2cccc3c(Cl)ccc(c23)C(=O)N1O,10,13,25,-6,-14,-1
CNC(=O)c1ccc(-c2sc3nc(N4CCOCC4)c4c(c3c2N)CC(C)(C)OC4)o1,7,6,-14,-11,-4,7
Cc1ccc(C(=O)/C=C2\NCCNC2=O)cc1,5,-5,-3,-3,4,2
C[N+](C)(C)CCCN1C(=O)CCCC1=O,0,6,-17,-23,-3,-5
CCOC(=O)c1ccc2[nH]cc(C(C)=O)c(=O)c2c1,53*,-2,-7,-17,1,-3
Cc1ccsc1C1NC(=O)c2c(sc3c2CCN(C)C3)N1 (stereo not given),100*[fluorescence artefact?],-5,38,-1,2,1
CCCCN1C(=O)/C(=C/C=C2\N(C)c3ccccc3C2(C)C)SC1=S,140*[fluorescence artefact?],0,-39,-260,2,12
CC(=O)NC1(C(F)(F)F)N=C2SCCN2C1=O (stereo not given),8,-3,-1,6,0,-3
COc1ccc(N=Cc2c(O)[nH]c3ccccc23)cc1,-1,4,-7,16,-4,-4
CCN1CC=C2C(C#N)=C(N)C(C#N)(C#N)C(CCc3ccccc3)C2C1 (stereo not given),86*[fluorescence artefact?],0,6,-32,-2,-5
COc1ccc(C(=O)c2ccc(OC)c(OC)c2)cc1,11,2,0,-17,-2,5
Cc1ccc(NC(=O)/C(=C\c2cccc(Br)c2)NC(=O)c2ccco2)cc1,0,-4,-14,-6,8,5
CCc1ccc(NC(=O)Nc2cccs2)cc1,0,5,-11,18,-8,-4
CCOC(=O)N1CCN(CC(O)COCC2=CCC3CC2C3(C)C)CC1 (stereo not given),-2,8,1,-7,-7,-4
Cc1cccc(NC(=O)CN2C(=O)NC(C)(c3ccc4c(c3)OCO4)C2=O)c1 (stereo not given),0,4,-6,10,-5,-3
CC(=O)N1CCc2cc(S(=O)(=O)NCCCN3CCN(Cc4ccccc4)CC3)ccc21,5,0,-11,16,0,-4
CN1C=CC2=C(C#N)C(N)C(C#N)(C#N)C(c3ccccc3)C2C1 (stereo not given),64*,3,4,-14,-1,1
CCOC(=O)C1=C(O)/C(=C/c2ccc(-c3ccccc3C(=O)O)o2)SC1=Nc1ccc(C)cc1,.,.,-9,.,.,.
N#CC1=C(N)C(C#N)(C#N)[C@H](c2ccoc2)[C@H]2CN(Cc3ccccc3)CC=C12,100*[fluorescence artefact?],25,-6,-22,-25,-3
COc1ccccc1NS(=O)(=O)c1cc(C)ccc1C,8,7,-29,15,-5,-3
CCNc1ccc(Br)cc(C(=O)/C=C/c2c(Cl)cccc2Cl)c1=O,89*[fluorescence artefact?],-14,-5,-14,11,1
O=C(O)c1ccoc1CN1CCCCC1,5,-6,-2,6,3,-1
Cc1ccccc1NC(=O)CN1C(=O)S/C(=C\c2cccn2-c2cccc(C(=O)O)c2)C1=O,-4,8,-8,15,-3,-12
Cc1cccc(-n2nnc(C(=O)N3CCc4ccccc4C3)c2N)c1,13,5,-1,18,-5,2
Cc1oc(C)c2c(=O)ccc3c(c12)OC(N)=C(C#N)C3c1ccccc1Cl (stereo not given),97*[fluorescence artefact?],-1,-3,-155,-1,1
O=C(c1ccco1)[C@@H]1[C@@H]2C(=O)N(c3ccccc3)C(=O)[C@@H]2C2c3ccccc3C=CN21 (stereo not given in full),34,2,-7,-10,-2,-4
